# According to ChEMBL document CHEMBL4513216, “Probing the Open Global Health Chemical Diversity Library for Multistage-Active Starting Points for Next-Generation Antimalarials” (ACS Infect Dis, 2020):
# Assay: Toxicity liver stage against HepG2, at 10uM
# Assay type: cell-based
# Design: test concentration 10 uM, cell line HepG2-A16-CD81EGFP
# Details: human, HepG2-A16-CD81EGFP cells; read-out: INHIBITION
# In short: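 Uninfected HepG2-A16-CD81EGFP cells, 3 × 10^3 per well, 1536-well, plated on prespotted compound at 10 μM final, parasite-free screening media added to match infected plates; puromycin 10 μM positive, DMSO 0.5% negative; run in parallel with 48 h PbLuc assay at 37 °C, 5% CO2; viability by CellTiter-Glo luminescence, normalized to controls.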
row,SMILES,cytotoxicity at 10 µM
1,COc1ccc(F)cc1C(=O)C1CCCN(Cc2cnc(C)s2)C1 (stereo not given),6.26%
2,O=C(c1ccc2c(c1)OCO2)N1CCN2C(=O)NC[C@H]2C1,2.02%
3,Cc1n[nH]c2c1C(c1ccc(Cl)cc1)SCC(=O)N2 (stereo not given),19.2%
4,CCOc1nc2cnccc2n(CC(=O)NCc2ccco2)c1=O,-8.84%
5,CC(C)COC(=O)N1CC(=O)N(Cc2ccco2)CC(O)C1 (stereo not given),-1.7%
6,CCN1CC(O)CN(C(=O)c2ccc(SC)cc2)CC1=O (stereo not given),6.88%
7,CC(C)C[C@H](NC(=O)Nc1ccc(F)c(Cl)c1)C(=O)O,-43%
8,N#Cc1nc(COc2ccc3c(c2)OCO3)oc1NC1CC1,-43%
9,O=C(NCC(Cc1cccc(F)c1)N1CCCC1=O)c1ccc(=O)[nH]n1 (stereo not given),-0.634%
10,NC(=O)N1CC[C@H](O)[C@@H]1Cc1ccccc1,3.32%
11,Cc1nc(CN2CCc3nc(NC(C)C)nc(C)c3C2)cs1,2.53%
12,Cc1cc(N2CCC(Cc3ccccc3)CC2)ncn1,3.51%
13,CN1CCCCC[C@@H]2[C@@H]1[C@H](c1ccccc1)CN2C(=O)c1cccnc1,-24.4%
14,CN1CCCC[C@@H]2[C@H]1[C@@H](c1ccccc1)CCN2C(=O)c1cccnc1,-21.2%
15,Cc1cc(C)nc(Nc2cccc(C3CCCN(CC4CC4)C3)n2)n1 (stereo not given),-11.3%
16,COCC(=O)N1CCc2nc(-c3cnccn3)nc(O)c2C1,27.7%
17,CS(=O)(=O)N1CCC(C(=O)NC(Cc2ccsc2)c2cccnc2)CC1 (stereo not given),-12.5%
18,O=C(N[C@@H]1CN(Cc2cccc(F)c2)C[C@H]1O)c1cscn1,-4.66%
19,CC(=O)N1CC(Cc2nccc3ccn(C)c23)C1,0.668%
20,COc1ccccc1C(=O)N1CC(Cc2nccc3ccn(C)c23)C1,-0.619%
21,Cn1nc(C2CCNC2)c2c(C(=O)NCC(F)(F)F)cc(C3CC3)nc21 (stereo not given),8.41%
22,COc1ccc(NC(=O)Cc2c(C)nn(C)c2C)cc1F,10.1%
23,Cc1csc(C2(NC(=O)NCCN3CCOCC3)CCC2)n1,-0.746%
24,CCCNC(=O)CN1CCCC1c1nc(Cc2ccc(F)cc2)no1 (stereo not given),4.8%
25,CCN(CC)CC1CCN(Cc2ncc(C(C)(C)C)o2)CC1,-7.22%
26,CC(C)(C)NC(=O)c1cccc(CN2CCS(=O)(=O)CC2)c1,4.5%
27,Cc1ccc(C(CNCc2nccn2C)N2CCOCC2)s1 (stereo not given),-1.76%
28,Cc1ccoc1CNCc1nnc2n1CCCC2C(F)(F)F (stereo not given),13.9%

row,SMILES,cytotoxicity at 10 µM
1,O=C(NS(=O)(=O)c1ccccc1C(F)(F)F)c1cccc2c1OCCO2,5.56%
2,Cc1nnc(NC(=O)c2cc(S(=O)(=O)N3CCSCC3)c[nH]2)s1,-7.01%
3,COC(=O)CCN1CCC(C(=O)c2cc(F)ccc2F)CC1,-11.1%
4,CCn1cnnc1C1CCN(C(=O)c2c(C)oc(C)c2C)CC1,5.89%
5,CCN(CC(=O)NC(C)C)C(=O)c1ccc(-c2ccsc2)nc1C,-0.908%
6,CC(C)c1nc(CC(=O)N(C)Cc2ccc3c(c2)OCO3)cs1,-13.5%
7,COc1ccc(CNC(=O)NCc2ccc(C)cc2)cn1,-5.63%
8,CCN(CC(=O)N(C)C)C(=O)C(C)(C)c1ccc2c(c1)OCCO2,1.22%
9,CSCC(=O)N(C)Cc1ccc(N(C)C)cc1,8.63%
10,COc1cccc(CCNC(=O)CCS(=O)(=O)C2CCCC2)c1,2.2%
11,CCn1c(=O)n(Cc2nc(C3CC3)no2)c2ccccc21,-43.2%
12,CCOc1cccc(CNC(C)c2ccc(-n3ccnc3)cc2)c1O (stereo not given),-38.3%
13,Cc1ccc(CNC(=O)Cn2c(=O)c3cccnc3n2C)cc1F,-2.83%
14,CCC(Nc1nnnn1-c1ccccc1)C(=O)NCc1cccs1 (stereo not given),-1.12%
15,O=C1OCCN1CCCN1CCCC1c1ccc(O)cc1 (stereo not given),-6.3%
16,CCOCC(=O)Nc1cccnc1-n1ccnc1C,3.62%
17,CC(C)CCN1CCN(C(=O)c2ccc(=O)[nH]n2)CC1,-6.96%
18,Cc1cnn(CCNCc2nc(-c3ccsc3)oc2C)c1,-3.55%
19,CC(CCc1ccccc1)N1CCC(C(=O)NCc2ccccc2)CC1 (stereo not given),11%
20,CCn1ncc(C(=O)NCc2ccc(C)c(OC)c2)c1C(F)(F)F,10.2%
21,Cc1nc(C)n(Cc2cccc(NC(=O)NC(C)(CO)C3CC3)c2)n1 (stereo not given),14.3%
22,O=C1CCC(C(=O)Nc2cnn(-c3ccccc3Br)c2)N1 (stereo not given),3.56%
23,Cc1cnc(CN2CCN(c3ccnc(-c4ccccc4)n3)CC2)cn1,3.61%
24,Cc1nnc(NC(=O)CN2CCCC(c3ccn[nH]3)C2)s1 (stereo not given),-37.6%
25,CCOc1ccc(C(C)NC(=O)N2CCC(C(N)=O)CC2)cc1OC (stereo not given),-4.56%
26,Clc1ccc(OCCN2CCN(CCn3cncn3)CC2)cc1,-17.4%
27,CCc1nc(C2CCCN2Cc2nc(CCOC)no2)no1 (stereo not given),-10.8%
